Values after ≈ are worked out from the molar mass of the structure shown.
Experiments:
Cutibacterium acnes [1] = experiment: MBC/MIC ratio of Propionibacterium acnes SW101T; format: functional
Outline: (§1)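 MIC by CLSI broth microdilution in Wilkins-Chalgren broth in anaerobic jars (O2 <0.1%, CO2 >15%), read after 48 h at 35–37°C on an illuminated plate reader. For MBC, samples were plated onto Wilkins-Chalgren agar and incubated anaerobically for 72 h at 35–37°C before growth was scored.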

Cutibacterium acnes [2] = experiment: Antibacterial activity against drug-resistant Propionibacterium acnes SW11 after 48 hrs by broth microdilution method; format: functional
Outline: (§2)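 Broth microdilution MIC in Wilkins-Chalgren broth without lysed horse blood, following CLSI anaerobe guidelines. Plates were held in anaerobic jars with atmosphere generators (O2 <0.1% by 2.5 h, CO2 >15% by 24 h) at 35 to 37°C for 48 h. Growth was read with an illuminated plate reader and magnifying mirror.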

Cutibacterium acnes [3] = experiment: Antibacterial activity against drug-resistant Propionibacterium acnes P429:1 (BC) after 48 hrs by broth microdilution method; format: functional; outline: as §2
[4] = tested on: Streptococcus equi subsp. zooepidemicus; experiment: Antibacterial activity against Streptococcus equi subsp. zooepidemicus after 48 hrs by broth microdilution method; format: functional
Staphylococcus aureus [5] = experiment: Antibacterial activity against borderline oxacillin-resistant Staphylococcus aureus after 20 to 24 hrs by broth microdilution method
Cutibacterium acnes [6] = experiment: Antibacterial activity against drug-resistant Propionibacterium acnes EG3NS after 48 hrs by broth microdilution method; format: functional; outline: as §2
Cutibacterium acnes [7] = experiment: Antibacterial activity against drug-resistant Propionibacterium acnes EG7NS after 48 hrs by broth microdilution method; format: functional; outline: as §2
Corynebacterium jeikeium = experiment: Antibacterial activity against Corynebacterium jeikeium after 48 hrs by broth microdilution method; format: functional
Outline: (§3)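 Broth microdilution per CLSI in cation-adjusted Mueller-Hinton broth supplemented with 0.5% (vol/vol) Tween 80. Plates incubated at 35°C in ambient air for 44 to 48 h, then read visually. MICs in μg/ml; a geometric mean MIC was calculated across the corynebacterial strains.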

[8] = tested on: Propionibacterium granulosum; experiment: Antibacterial activity against drug-resistant Propionibacterium granulosum QK6/92 after 48 hrs by broth microdilution method
Cutibacterium acnes [9] = experiment: MBC/MIC ratio of Propionibacterium acnes P95; format: functional; outline: as §1
[10] = tested on: Propionibacterium granulosum; experiment: Antibacterial activity against drug-resistant Propionibacterium granulosum NCTC-11865 after 48 hrs by broth microdilution method; format: functional; details: Cutibacterium granulosum, NCTC-11865, 48 h; outline: as §2
Staphylococcus aureus [11] = experiment: Antibacterial activity against methicillin-susceptible Staphylococcus aureus after 48 hrs by broth microdilution method; format: functional
Cutibacterium acnes [12] = experiment: Antibacterial activity against drug-resistant Propionibacterium acnes D-04/97 after 48 hrs by broth microdilution method; format: functional; outline: as §2
Cutibacterium acnes [13] = experiment: Antibacterial activity against drug-resistant Propionibacterium acnes GE46EB after 48 hrs by broth microdilution method; format: functional; outline: as §2
Cutibacterium acnes [14] = experiment: Antibacterial activity against drug-resistant Propionibacterium acnes SP64E after 48 hrs by broth microdilution method; format: functional; outline: as §2
Cutibacterium acnes [15] = experiment: Antibacterial activity against drug-resistant Propionibacterium acnes SW54EA after 48 hrs by broth microdilution method; format: functional; outline: as §2
[16] = tested on: Corynebacterium minutissimum; experiment: Antibacterial activity against Corynebacterium minutissimum after 48 hrs by broth microdilution method; format: functional; outline: as §3
Cutibacterium acnes [17] = experiment: Antibacterial activity against drug-resistant Propionibacterium acnes EG7NS after 72 hrs; format: functional
Outline: (§4)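 MBC for P. acnes followed MIC assays by standard methodology. Samples were plated on Wilkins-Chalgren agar, incubated anaerobically in GENbox jars at 35 to 37°C, and examined for growth after 72 h.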

Cutibacterium acnes [18] = experiment: Antibacterial activity against drug-resistant Propionibacterium acnes P401:5 after 48 hrs by broth microdilution method; format: functional; outline: as §2
Streptococcus pyogenes = experiment: Antibacterial activity against Streptococcus pyogenes after 20 to 24 hrs by broth microdilution method
Cutibacterium acnes [19] = experiment: Antibacterial activity against drug-resistant Propionibacterium acnes SW101CDA after 48 hrs by broth microdilution method; format: functional; outline: as §2
Cutibacterium acnes [20] = experiment: Antibacterial activity against drug-resistant Propionibacterium acnes P95 after 48 hrs by broth microdilution method; format: functional; outline: as §2
[21] = tested on: Staphylococcus epidermidis; experiment: Antibacterial activity against Staphylococcus epidermidis after 48 hrs by broth microdilution method; format: functional
[22] = tested on: Corynebacterium diphtheriae; experiment: Antibacterial activity against Corynebacterium diphtheriae after 48 hrs by broth microdilution method; format: functional; outline: as §3
Cutibacterium acnes [23] = experiment: Antibacterial activity against drug-resistant Propionibacterium acnes P95 after 72 hrs; format: functional; outline: as §4
Cutibacterium acnes [24] = experiment: Antibacterial activity against drug-resistant Propionibacterium acnes P429:1 (SC) after 48 hrs by broth microdilution method; format: functional; outline: as §2
[25] = tested on: Corynebacterium amycolatum; experiment: Antibacterial activity against Corynebacterium amycolatum after 48 hrs by broth microdilution method; format: functional; outline: as §3
Cutibacterium acnes [26] = experiment: MBC/MIC ratio of Propionibacterium acnes SW3CD; format: functional; outline: as §1
Cutibacterium acnes [27] = experiment: Antibacterial activity against drug-resistant Propionibacterium acnes SW10 after 48 hrs by broth microdilution method; format: functional; outline: as §2
Cutibacterium acnes [28] = experiment: Antibacterial activity against drug-resistant Propionibacterium acnes SW17 after 48 hrs by broth microdilution method; format: functional; outline: as §2
Cutibacterium acnes [29] = experiment: Antibacterial activity against drug-resistant Propionibacterium acnes P425:1 after 48 hrs by broth microdilution method; format: functional; outline: as §2
Cutibacterium acnes [30] = experiment: Antibacterial activity against drug-resistant Propionibacterium acnes OK8/97 after 48 hrs by broth microdilution method; format: functional; outline: as §2
Cutibacterium acnes [31] = experiment: Antibacterial activity against drug-resistant Propionibacterium acnes EG13NS after 48 hrs by broth microdilution method; format: functional; outline: as §2
Cutibacterium acnes [32] = experiment: Antibacterial activity against drug-resistant Propionibacterium acnes FG7E after 48 hrs by broth microdilution method; format: functional; outline: as §2
Cutibacterium acnes [33] = experiment: Antibacterial activity against drug-resistant Propionibacterium acnes P:413 after 48 hrs by broth microdilution method; format: functional; outline: as §2
Cutibacterium acnes [34] = experiment: Antibacterial activity against drug-resistant Propionibacterium acnes GE4E after 48 hrs by broth microdilution method; format: functional; outline: as §2
Cutibacterium acnes [35] = experiment: Antibacterial activity against drug-resistant Propionibacterium acnes SW101T after 48 hrs by broth microdilution method; format: functional; outline: as §2
Cutibacterium acnes [36] = experiment: MBC/MIC ratio of Propionibacterium acnes EG7NS; format: functional; outline: as §1
Cutibacterium acnes [37] = experiment: Antibacterial activity against drug-resistant Propionibacterium acnes SW16 after 48 hrs by broth microdilution method; format: functional; outline: as §2
Cutibacterium acnes [38] = experiment: Antibacterial activity against drug-resistant Propionibacterium acnes P322:2 after 48 hrs by broth microdilution method; format: functional; outline: as §2
Cutibacterium acnes [39] = experiment: Antibacterial activity against drug-resistant Propionibacterium acnes SW3CD after 48 hrs by broth microdilution method; format: functional; outline: as §2
[40] = Antibacterial activity against Streptococcus dysgalactiae subsp. dysgalactiae after 48 hrs by broth microdilution method; format: functional
Cutibacterium acnes [41] = experiment: Antibacterial activity against drug-resistant Propionibacterium acnes SW26 after 48 hrs by broth microdilution method; format: functional; outline: as §2
Staphylococcus aureus [42] = experiment: Antibacterial activity against methicillin-resistant Staphylococcus aureus after 20 to 24 hrs by broth microdilution method
Cutibacterium acnes [43] = experiment: Antibacterial activity against drug-resistant Propionibacterium acnes SW3CD after 72 hrs; format: functional; outline: as §4

Question: With `CCC[C@@H]1C[C@@H](C(=O)N[C@@H]([C@H]2O[C@H](SC)[C@H](O)[C@@H](O)[C@H]2O)[C@H](C)Cl)N(C)C1` [CLINDAMYCIN] as the compound, how does the Ratio (Cutibacterium acnes [1]) read?
Answer: Its Ratio is greater than 2.

Question: What about the MIC (Cutibacterium acnes [2]) of the same compound?
Answer: Its MIC is 0.5 µg/mL (≈ 1.18 µM).

Question: And the MIC (Cutibacterium acnes [3])?
Answer: The MIC was 8 µg/mL (≈ 18.8 µM).

Question: What about the MIC [4] of the same compound?
Answer: Its MIC is 0.11 µg/mL (≈ 0.259 µM).

Question: What about the MIC (Staphylococcus aureus [5]) of the same compound?
Answer: The MIC was 1.16 µg/mL (≈ 2.73 µM).

Question: And the MIC (Cutibacterium acnes [6])?
Answer: Its MIC is 0.25 µg/mL (≈ 0.588 µM).

Question: What about the MIC (Cutibacterium acnes [7]) of the same compound?
Answer: The MIC was no more than 0.06 µg/mL.

Question: And the MIC (Corynebacterium jeikeium)?
Answer: Its MIC is 7.97 µg/mL (≈ 18.8 µM).

Question: What about the MIC [8] of the same compound?
Answer: Its MIC is 1 µg/mL (≈ 2.35 µM).

Question: And the Ratio (Cutibacterium acnes [9])?
Answer: Its Ratio is greater than 64.

Question: And the MIC [10]?
Answer: The MIC was no more than 0.06 µg/mL.

Question: And the MIC (Staphylococcus aureus [11])?
Answer: Its MIC is 1.16 µg/mL (≈ 2.73 µM).

Question: And the MIC (Cutibacterium acnes [12])?
Answer: Its MIC is 0.125 µg/mL (≈ 0.294 µM).

Question: And the MIC (Cutibacterium acnes [13])?
Answer: Its MIC is 512 µg/mL (≈ 1200 µM).

Question: And the MIC (Cutibacterium acnes [14])?
Answer: The MIC was greater than 512 µg/mL.

Question: What about the MIC (Cutibacterium acnes [15]) of the same compound?
Answer: Its MIC is 32 µg/mL (≈ 75.3 µM).

Question: And the MIC [16]?
Answer: The MIC was 7.97 µg/mL (≈ 18.8 µM).

Question: And the MBC (Cutibacterium acnes [17])?
Answer: The MBC was greater than 32 µg/mL.

Question: What about the MIC (Cutibacterium acnes [18]) of the same compound?
Answer: The MIC was 1 µg/mL (≈ 2.35 µM).

Question: And the MIC (Streptococcus pyogenes)?
Answer: The MIC was 0.07 µg/mL (≈ 0.165 µM).

Question: What about the MIC (Cutibacterium acnes [19]) of the same compound?
Answer: The MIC was no less than 512 µg/mL.

Question: And the MIC (Cutibacterium acnes [20])?
Answer: Its MIC is 0.5 µg/mL (≈ 1.18 µM).

Question: What about the MIC [21] of the same compound?
Answer: Its MIC is 1.12 µg/mL (≈ 2.64 µM).

Question: What about the MIC [22] of the same compound?
Answer: Its MIC is 7.97 µg/mL (≈ 18.8 µM).

Question: And the MBC (Cutibacterium acnes [23])?
Answer: Its MBC is 32 µg/mL (≈ 75.3 µM).

Question: And the MIC (Cutibacterium acnes [24])?
Answer: Its MIC is 4 µg/mL (≈ 9.41 µM).

Question: What about the MIC [25] of the same compound?
Answer: Its MIC is 7.97 µg/mL (≈ 18.8 µM).

Question: What about the Ratio (Cutibacterium acnes [26]) of the same compound?
Answer: Its Ratio is greater than 4.

Question: What about the MIC (Cutibacterium acnes [27]) of the same compound?
Answer: The MIC was 0.125 µg/mL (≈ 0.294 µM).

Question: And the MIC (Cutibacterium acnes [28])?
Answer: Its MIC is no more than 0.06 µg/mL.

Question: What about the MIC (Cutibacterium acnes [29]) of the same compound?
Answer: Its MIC is 512 µg/mL (≈ 1200 µM).

Question: What about the MIC (Cutibacterium acnes [30]) of the same compound?
Answer: The MIC was 0.125 µg/mL (≈ 0.294 µM).

Question: What about the MIC (Cutibacterium acnes [31]) of the same compound?
Answer: The MIC was no more than 0.06 µg/mL.

Question: And the MIC (Cutibacterium acnes [32])?
Answer: Its MIC is no less than 32 µg/mL.

Question: What about the MIC (Cutibacterium acnes [33]) of the same compound?
Answer: Its MIC is no more than 0.06 µg/mL.

Question: What about the MIC (Cutibacterium acnes [34]) of the same compound?
Answer: The MIC was greater than 512 µg/mL.

Question: What about the MIC (Cutibacterium acnes [35]) of the same compound?
Answer: Its MIC is 256 µg/mL (≈ 602 µM).

Question: And the Ratio (Cutibacterium acnes [36])?
Answer: Its Ratio is “>=533”.

Question: And the MIC (Cutibacterium acnes [37])?
Answer: The MIC was no more than 0.06 µg/mL.

Question: What about the MIC (Cutibacterium acnes [38]) of the same compound?
Answer: The MIC was 4 µg/mL (≈ 9.41 µM).

Question: And the MIC (Cutibacterium acnes [39])?
Answer: The MIC was 8 µg/mL (≈ 18.8 µM).

Question: What about the MIC [40] of the same compound?
Answer: The MIC was 0.12 µg/mL (≈ 0.282 µM).

Question: What about the MIC (Cutibacterium acnes [41]) of the same compound?
Answer: The MIC was no more than 0.06 µg/mL.

Question: What about the MIC (Staphylococcus aureus [42]) of the same compound?
Answer: The MIC was 1.16 µg/mL (≈ 2.73 µM).

Question: And the MBC (Cutibacterium acnes [43])?
Answer: The MBC was greater than 32 µg/mL.

Source: ChEMBL document CHEMBL1143835, “Antipropionibacterial activity of BAL19403, a novel macrolide antibiotic” (2007)
